Molecules are shown by their SMILES.

Our source for the Product formation, Retention_time and Retention time values is ChEMBL document CHEMBL4145691, “Metalloporphyrin-Catalyzed Oxidation of Sunitinib and Pazopanib, Two Anticancer Tyrosine Kinase Inhibitors: Evidence for New Potentially Toxic Metabolites” (J Med Chem, 2018).

Data set [1] can be described thus: Drug level using sunitinib assessed as compound formation in presence of KHSO5 and Mn(III)TDCPP/Cl by NMR and mass spectrometry. Format: physicochemical. Put shortly: (§1)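 Biomimetic oxidation catalysed by Mn(III)-porphyrin with water-soluble oxygen donor (KHSO5 or MMPP), run in biphasic water/organic medium with a quaternary ammonium salt as phase-transfer catalyst. Products identified by NMR and mass spectrometry.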

The nature of data set [2]: Retention time of the compound in presence of KHSO5 and Mn(III)TDCPP/Cl by UHPLC-MS analysis. Format: physicochemical. Put shortly: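 Sunitinib oxidation mixture run by UHPLC-MS at 0.4 mL/min and 30 °C. Eluents: 5 mM ammonium formate pH 3.2, and 0.1% formic acid in acetonitrile. Gradient 5→35% B by 3.5 min, held to 5.5 min, then 95% by 6.5 min. ESI+, full scan m/z 200–500 plus MRM.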

The nature of data set [3]: Retention time of the compound in human liver microsomes by UHPLC-MS analysis. Format: ADME, microsome. The essentials: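 Human liver microsomes (final 0.5 mg/mL protein) with NADPH regenerating system in 0.1 M phosphate pH 7.4, pre-incubated 5 min at 37 °C. Stopped with acetonitrile, centrifuged, filtered, supernatant analysed by UHPLC-MS (ESI+, full scan/MRM). No-NADPH negative control.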

Data set [4] can be described thus: Drug level using pazopanib assessed as compound formation in presence of MMPP and Mn(III)TDCPP/Cl by NMR and mass spectrometry. Format: physicochemical. Put shortly: as §1
A short description of data set [5]: Retention time of the compound in presence of MMPP and Mn(III)TDCPP/Cl by UHPLC-MS analysis. Format: physicochemical. Put shortly:
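Pazopanib oxidation mixture run by UHPLC-MS at 0.4 mL/min and 30 °C. Eluents: 5 mM ammonium formate pH 3.2, and 0.1% formic acid in acetonitrile. ESI+, full scan m/z 200–520 plus MRM.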

In the case of `CCN(CC)CCNC(=O)c1c(CO)[nH]c(/C=C2\C(=O)Nc3ccc(F)cc32)c1C`, in data set [1], the Product formation result was “Active”. The Retention_time in data set [2] and in data set [3] was 4.36 min throughout.
Turning to `Cc1ccc(Nc2ncc(Cl)c(N(C)c3ccc4c(C=O)n(C)nc4c3)n2)cc1S(N)(=O)=O`, in data set [4], the Product formation entry is “Active”. For the same compound, the Retention_time in data set [5] is 3.63 min.
As to `CCN(CC)CCNC(=O)c1c(/C=N/OC)[nH]c(/C=C2\C(=O)Nc3ccc(F)cc32)c1C`, the Retention_time in data set [2] is 4.77 min; in data set [3], 4.74 min.
With `CCN(CC)CCNC(=O)c1c(COC)[nH]c(/C=C2\C(=O)Nc3ccc(F)cc32)c1C`, in data set [1], the Product formation result is reported as “Active”. The Retention time in data set [2] is 4.56 min.
As to `CO/N=C/c1c2ccc(N(C)c3ccnc(Nc4ccc(C)c(S(N)(=O)=O)c4)n3)cc2nn1C`, the Product formation entry in data set [4] is on record as “Active”. Also, in data set [5], the Retention time was in the range of 2.96 to 3.11 min.
In the case of `Cc1ccc(Nc2ncc(Cl)c(N(C)c3ccc4c(C)n(C)nc4c3)n2)cc1S(N)(=O)=O`, the Product formation entry in data set [4] is on record as “Active”. Also, the Retention_time in data set [3] came out at 3.54 min; in data set [5] it was 3.55 min.
`Cc1ccc(Nc2ncc(Cl)c(N(C)c3ccc4c(CO)n(C)nc4c3)n2)cc1S(N)(=O)=O`: the Product formation entry in data set [4] is recorded as “Active”. Further, the Retention_time in data set [5] was found to be 3.32 min.
On to `CCN(CC)CCNC(=O)c1c(C=O)[nH]c(/C=C2\C(=O)Nc3ccc(F)cc32)c1C`, for which the Product formation entry in data set [1] is given as “Active”. Besides, the Retention_time in data set [2] and in data set [3] was 4.36 min throughout.
As for `Cc1ccc(Nc2nccc(N(C)c3ccc4c(CO)n(C)nc4c3)n2)cc1S(N)(=O)=O`, the Product formation result in data set [4] is “Active”. Also, the Retention_time in data set [5] was determined as 2.56 min.
With `CC[N+]([O-])(CC)CCNC(=O)c1c(C)[nH]c(/C=C2\C(=O)Nc3ccc(F)cc32)c1C`, the Product formation result in data set [1] was “Active”.
For `CC(=O)OCc1c2ccc(N(C)c3ccnc(Nc4ccc(C)c(S(N)(=O)=O)c4)n3)cc2nn1C`, the Product formation entry in data set [4] is “Active”.
With `Cc1ccc(Nc2nccc(N(C)c3ccc4c(C=O)n(C)nc4c3)n2)cc1S(N)(=O)=O`, the Product formation entry in data set [4] is given as “Active”. For the same compound, the Retention_time in data set [3] is listed as 2.84 min; in data set [5], 2.82 min.
